Screening data as filed in PubChem.
Only some compounds are listed: those with a hit (about 9.6% of all), similar ones and a draw of the others.
bCat KO growth = beta-catenin-lacking colon tumor cell growth suppression. 1.5% of 140,000 active. viability, % at 10 µM. HCT116 beta-catenin knockout viability, CellTiter-Glo, 60 h; active compounds read low;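 active = viability at or under a set limit, the compound median less 4 SD, cut at about 6% in these data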;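 also: 0% = Hyamine 1622 control at 20 µM and 100% = untreated cell control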
TNAP inh hi DEA = TNAP (human) inhibition, high acceptor; P05186; purified TNAP, CDP-star luminescence, 1 M DEA; inhibition, % at 20 µM; 0.03% of 200,000 active;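 active = over 50% inhibition of tissue-nonspecific alkaline phosphatase at 20 µM in the single-dose screen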;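 also: plate controls were DMSO wells for no effect and EDTA-quenched wells as full inhibition for full effect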
Target sequence (P05186 whole entry, looked up): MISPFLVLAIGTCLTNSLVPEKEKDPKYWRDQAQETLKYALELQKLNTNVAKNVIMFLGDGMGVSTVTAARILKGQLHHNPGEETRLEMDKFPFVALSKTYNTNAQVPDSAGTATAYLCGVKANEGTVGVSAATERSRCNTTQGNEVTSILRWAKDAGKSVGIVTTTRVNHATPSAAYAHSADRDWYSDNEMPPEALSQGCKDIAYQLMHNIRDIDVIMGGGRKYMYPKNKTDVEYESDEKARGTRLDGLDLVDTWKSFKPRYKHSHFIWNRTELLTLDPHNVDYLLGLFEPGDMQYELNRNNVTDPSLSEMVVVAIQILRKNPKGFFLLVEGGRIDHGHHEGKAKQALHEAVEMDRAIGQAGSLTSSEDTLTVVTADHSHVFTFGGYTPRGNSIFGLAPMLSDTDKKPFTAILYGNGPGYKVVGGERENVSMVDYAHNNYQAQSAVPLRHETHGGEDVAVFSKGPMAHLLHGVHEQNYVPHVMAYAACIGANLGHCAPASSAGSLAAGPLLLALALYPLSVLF
TNAP act hi DEA = increases human TNAP activity under high phosphate acceptor concentration. P05186. purified TNAP, CDP-star luminescence, 1 M DEA, 30 min; active compounds read high; 0 = EDTA background, 1 = DMSO-only activity. 200,000 tested, under 10 active. activation factor at 20 µM;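 active = activation factor at least 2 at 20 µM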
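Test system – human TNAP · Doses – 20 µM single point · Incubation – 30 min, room temperature · Signal – luminescent substrate turnover signal · Read-out basis – activation factor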
L major viab = inhibitors of Leishmania major promastigote growth; Leishmania major promastigotes, resazurin fluorescence viability; inhibition, % at 10 µM; 9% of 200,000 active; in the data active = inhibition above about 50%;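 also: promastigotes grown with compound for 44 hours at 28 °C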
TNAP inh no acc = blocks human TNAP activity with no phosphate acceptor present | inhibition, % at 20 µM | AID 1012 | purified TNAP, CDP-star luminescence, 30 min | P05186 | 0.26% of 200,000 active;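 active = tissue-nonspecific alkaline phosphatase inhibition above about 50% at 20 µM in the single-dose screen, limit read from the data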;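 also: 0% = DMSO negative control and 100% = EDTA positive control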
HCT116 PTEN-null = PTEN-deleted cell growth suppression; 1.2% of 140,000 active; viability, % at 10 µM; AID 827; HCT116 PTEN-null viability, CellTiter-Glo, 60 h; active compounds read low;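 active = viability at or below a set limit, 4 SD under the median of all tested compounds, cut at about 3.7% in these data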;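 also: PTEN knockout HCT116 line with beta catenin targeted HCT116 as companion control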
* hit, by the source's call.

How did O=C(CNC(=O)c1ccccc1)OCc1cccc([N+](=O)[O-])c1 do in these assays?
bCat KO growth: 92.2; TNAP inh hi DEA: -4.9; TNAP act hi DEA: 1; L major viab: 56.2*; TNAP inh no acc: -17.6; HCT116 PTEN-null: 96.8

How did COC(=O)C1=C(C(=O)OC)C(c2ccccc2O)c2sc(=O)[nH]c2S1 (centres undefined) do in these assays?
bCat KO growth: 90.6; TNAP inh hi DEA: 3.9; TNAP act hi DEA: 1; L major viab: -1.5; TNAP inh no acc: -6.3; HCT116 PTEN-null: 88.1

Results for Cc1cc(C)c(NC(=O)c2ccc[n+](Cc3ccc([N+](=O)[O-])cc3)c2)c(C)c1 ?
bCat KO growth: 91.6; TNAP inh hi DEA: -1.2; TNAP act hi DEA: 1; L major viab: -0.6; TNAP inh no acc: -6.5; HCT116 PTEN-null: 100.0

How did O=C(Cn1cc(C(F)(F)F)ccc1=O)N/N=C/c1cccc(Cl)c1Cl do in these assays?
bCat KO growth: 84.3; TNAP inh hi DEA: -5.7; TNAP act hi DEA: 1.1; L major viab: 74.9*; TNAP inh no acc: 7.6; HCT116 PTEN-null: 95.9

Results for COc1cccc2sc(N(CCN(C)C)C(=O)/C=C/c3cccs3)nc12 ?
TNAP inh hi DEA: 5.5; TNAP act hi DEA: 0.9; L major viab: 6.9; TNAP inh no acc: 3.2

Results for Cc1c(C(=O)N/N=C/c2ccc(-c3ccccc3[N+](=O)[O-])o2)sc(N)c1C#N ?
bCat KO growth: 98.5; TNAP inh hi DEA: 9.7; TNAP act hi DEA: 0.9; L major viab: 71.1*; TNAP inh no acc: 4.4; HCT116 PTEN-null: 100.0

How did Cc1c(NC(=O)c2ccc(-c3cccc([N+](=O)[O-])c3)o2)c(=O)n(-c2ccccc2)n1C do in these assays?
TNAP inh hi DEA: -3.6; TNAP act hi DEA: 1; L major viab: -3.5; TNAP inh no acc: -5.6

Results for S=C(NCc1ccncc1)NC1CCCCC1 ?
TNAP inh hi DEA: -2.0; TNAP act hi DEA: 1; L major viab: -3.0; TNAP inh no acc: -9.9

How did Cc1cc2nc(SCCOC(=O)Nc3cccc(Cl)c3)nc(C)c2cc1C do in these assays?
bCat KO growth: 84.7; TNAP inh hi DEA: -2.0; TNAP act hi DEA: 1; L major viab: -3.8; TNAP inh no acc: 0.2; HCT116 PTEN-null: 76.8

What do the screens show for `C/C(CC(C)C)=N\Nc1ccc(S(N)(=O)=O)cc1[N+](=O)[O-]`?
TNAP inh hi DEA: 16.0; TNAP act hi DEA: 0.8; L major viab: 6.0; TNAP inh no acc: 4.3

How did CSCC[C@H](NC(=O)COc1ccc(Cl)cc1)c1nc2ccccc2[nH]1 do in these assays?
bCat KO growth: 75.0; TNAP inh hi DEA: 0.6; TNAP act hi DEA: 1; L major viab: 9.9; TNAP inh no acc: -21.4; HCT116 PTEN-null: 72.2

What do the screens show for `CCCN(CCC)CCCNC(=O)c1cc2c(=O)n(C)c3ccccc3c2n1C`?
bCat KO growth: 58.4; TNAP inh hi DEA: -5.6; TNAP act hi DEA: 1.1; L major viab: 51.2*; TNAP inh no acc: 21.9; HCT116 PTEN-null: 51.9

Results for CCN(CC)CCNC(=O)C(C)c1nn(CC)c(=O)c2ccccc12 (centres undefined) ?
bCat KO growth: 98.9; TNAP inh hi DEA: -3.8; TNAP act hi DEA: 1; L major viab: -4.8; TNAP inh no acc: -11.1; HCT116 PTEN-null: 106.1

How did N#Cc1cnn(-c2ncnc3sc4c(c23)CCCC4)c1N do in these assays?
bCat KO growth: 85.2; TNAP inh hi DEA: -7.4; TNAP act hi DEA: 1.1; L major viab: 6.0; TNAP inh no acc: -4.4; HCT116 PTEN-null: 80.4

How did CN1C(=O)/C(=C/c2cn(CC(=O)N3CCCCC3)c3ccccc23)c2ccccc21 do in these assays?
bCat KO growth: 57.7; TNAP inh hi DEA: 8.2; TNAP act hi DEA: 0.9; L major viab: 86.1*; TNAP inh no acc: 15.3; HCT116 PTEN-null: 39.7

How did CC(=O)c1cc(CN2CCN(Cc3ccc(C)cc3)C(CCO)C2)cs1 (centres undefined) do in these assays?
TNAP inh hi DEA: -5.0; TNAP act hi DEA: 1.1; L major viab: 73.2*; TNAP inh no acc: -5.9

What do the screens show for `Cn1nc([N+](=O)[O-])c(C(C#N)c2ccccn2)c(Cl)c1=O` (centres undefined)?
TNAP inh hi DEA: 20.8; TNAP act hi DEA: 0.8; L major viab: 100.3*; TNAP inh no acc: 27.1

What do the screens show for `CC1CN(Cc2cn(C)nc2-c2ccc(Oc3ccccc3)cc2)CCN1C` (centres undefined)?
TNAP inh hi DEA: -6.7; TNAP act hi DEA: 1.1; L major viab: 49.4; TNAP inh no acc: -6.0

How did O=C(C(Cc1ccccc1)N1C(=O)c2ccccc2C1=O)N1c2ccccc2CCc2ccccc21 (centres undefined) do in these assays?
bCat KO growth: 40.0; TNAP inh hi DEA: 1.1; TNAP act hi DEA: 1; L major viab: 57.5*; TNAP inh no acc: -2.3; HCT116 PTEN-null: 43.9

How did O=C(CC(SCCO)c1ccc2c(c1)OCO2)c1ccco1 (centres undefined) do in these assays?
bCat KO growth: 107.2; TNAP inh hi DEA: 3.2; TNAP act hi DEA: 1; L major viab: 56.5*; TNAP inh no acc: 18.3; HCT116 PTEN-null: 94.5

What do the screens show for `c1ccc(COc2ccc(CNCc3cccs3)cc2)cc1`?
bCat KO growth: 85.4; TNAP inh hi DEA: -6.9; TNAP act hi DEA: 1.1; L major viab: 99.1*; TNAP inh no acc: -9.1; HCT116 PTEN-null: 84.5

How did Cc1cc(C)c(S(C)(=O)=O)c(N(C)N)n1 do in these assays?
TNAP inh hi DEA: -2.0; TNAP act hi DEA: 1; L major viab: 0.3; TNAP inh no acc: -10.8

How did CC1CC(C)C[N+](=C2C=C(N3CCCC3)CC(C)(C)C2)C1 (centres undefined) do in these assays?
TNAP inh hi DEA: 1.5; TNAP act hi DEA: 1; L major viab: 100.1*; TNAP inh no acc: -2.9

Results for COc1ccc(C(=O)Nc2nc3c(s2)Cc2cc(OC)ccc2-3)cc1 ?
bCat KO growth: 94.5; TNAP inh hi DEA: 5.2; TNAP act hi DEA: 0.9; L major viab: 96.3*; TNAP inh no acc: -2.7; HCT116 PTEN-null: 78.5

What do the screens show for `CCOc1ccc2[nH]c(=O)c(CN(Cc3cccs3)Cc3nnnn3C(C)(C)C)cc2c1`?
bCat KO growth: 32.8; TNAP inh hi DEA: -4.6; TNAP act hi DEA: 1; L major viab: 73.4*; TNAP inh no acc: -12.7; HCT116 PTEN-null: 23.5

How did CC(C)(C)c1nc(SCC(=O)N2CC(=O)Nc3ccccc32)c2ccccc2n1 do in these assays?
TNAP inh hi DEA: -5.8; TNAP act hi DEA: 1.1; L major viab: -6.4; TNAP inh no acc: -16.2

What do the screens show for `CC(C)c1ccc(CNc2ccc(N3CCOCC3)cc2)cc1`?
bCat KO growth: 81.5; TNAP inh hi DEA: -3.8; TNAP act hi DEA: 1; L major viab: 81.1*; TNAP inh no acc: -12.1; HCT116 PTEN-null: 75.1
